Results reported in ChEMBL document CHEMBL4673192, “Structure-activity relationship studies on 2,5,6-trisubstituted benzimidazoles targeting Mtb-FtsZ as antitubercular agents” (RSC Med Chem, 2021).
Converted amounts (≈) assume the structure as drawn.

Columns and labels:
[1] = system: Mycobacterium tuberculosis; assay: Antitubercular activity against Mycobacterium tuberculosis H37Rv incubated for 6 days by alamar blue assay; assay type: functional; settings: 144 h, time 6 day
In short: (§1)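 MABA (protocol A): Mtb H37Rv grown in 7H9 with 10% OADC and 0.05% Tween-80 and used at mid-log phase. Compounds from DMSO stocks were serially diluted 2-fold, and the inoculum was set to OD600 0.005. Plates were incubated 6 days at 37 °C, then Alamar Blue was added for a further 24 h. MIC is the lowest concentration (μg mL−1) preventing the colour change.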

[2] = system: Mycobacterium tuberculosis; assay: Antitubercular activity against mid logarithmic stage Mycobacterium tuberculosis H37Rv incubated for 6 days by alamar blue assay; assay type: functional; settings: 144 h, time 6 day
In short: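 Protocol B: the mid-log H37Rv culture (OD580 0.4) was diluted 1:100 and mixed with an equal volume of serially diluted compound (DMSO). After 6 days at 37 °C, Alamar blue plus 20% Tween 80 was added. Plates were read 24 h later at 570 nm against a 600 nm reference. Untreated inoculum wells gave the survival-inhibition curve, and rifampicin served as positive control.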

[3] = Cytotoxicity against human HepG2 cells assessed as reduction in cell viability at 20 uM incubated for 72 hrs by MTT assay relative to control; assay type: cell-based; settings: read-out: INH
In short: (§2)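 MTT assay: cells were seeded at 2500/well and attached overnight to 70–90% confluency (HepG2 in RPMI-1640, WI-38 in DMEM, each with 10% FBS). Compound was given at 20 μM final with 0.5% DMSO for 72 h. MTT was applied for 4 h in the dark and the formazan dissolved in DMSO, with OD read at 570 nm. % inhibition is relative to the DMSO control, mean of triplicate.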

[4] = Cytotoxicity against human WI-38 cells assessed as reduction in cell viability at 20 uM incubated for 72 hrs by MTT assay relative to control; assay type: cell-based; settings: read-out: INH; in short: as §2
[5] = system: Mycobacterium tuberculosis; assay: Antitubercular activity against Mycobacterium tuberculosis H37Rv infected in immune compromised GKO mouse assessed as spleen log CFU reduction; assay type: functional
[6] = system: Mycobacterium tuberculosis; assay: Antitubercular activity against Mycobacterium tuberculosis H37Rv infected in immune compromised GKO mouse assessed as lung log CFU reduction; assay type: functional
[7] = system: Mycobacterium tuberculosis; assay: Antitubercular activity against Mycobacterium tuberculosis H37Rv by microplate alamar blue assay; assay type: functional; in short: as §1
WI-38 = assay: Cytotoxicity against human WI-38 cells assessed as reduction in cell viability incubated for 72 hrs by MTT assay; assay type: cell-based; settings: WI-38, 72 h
[8] = Therapeutic index, ratio of IC50 for human WI-38 cells to MIC for Mycobacterium tuberculosis H37Rv; assay type: toxicity; settings: read-out: TI

Compound	MIC99 [1]	further results
CN(C)c1cc2[nH]c(C3CCCC3)nc2cc1NC(=O)C1CCC1	> 10 µg/mL	–
CN(C)c1cc2[nH]c(C3CCOCC3)nc2cc1NC(=O)c1ccc(OC(F)(F)F)cc1F	10 µg/mL (≈ 21.4 µM)	–
CCCCOC(=O)Nc1cc2nc(SC3CCCCC3)[nH]c2cc1N(C)C	–	MIC99 [2]: < 0.0081 µg/mL; cytotoxicity at 72 h, 20 µM [3]: 50%; cytotoxicity at 72 h, 20 µM [4]: 87%
CN(C)c1cc2[nH]c(C3CCCCC3)nc2cc1NC(=O)c1ccc(OC(F)(F)F)cc1F	0.16 µg/mL (≈ 0.344 µM)	MIC99 [2]: 0.019 µg/mL (≈ 0.0409 µM); cytotoxicity at 72 h, 20 µM [3]: 57%; cytotoxicity at 72 h, 20 µM [4]: 78%; Activity [5]: 3.9 log10CFU; Activity [6]: 5.7 log10CFU; MIC [7]: 0.16 µg/mL (≈ 0.344 µM)
CCCCOC(=O)Nc1cc2nc(C3CCCCC3)[nH]c2cc1N(C)C	0.06 µg/mL (≈ 0.167 µM)	MIC99 [2]: 0.008 µg/mL (≈ 0.0223 µM)
CCCCOC(=O)Nc1cc2nc(Sc3ccccc3)[nH]c2cc1N(C)C	0.31 µg/mL (≈ 0.806 µM)	–
CN(C)c1cc2[nH]c(CN(C)c3ccccc3)nc2cc1NC(=O)c1ccc(F)cc1F	1.25 µg/mL (≈ 2.87 µM)	–
CCC(CC)c1nc2cc(NC(=O)c3ccccc3)c(N(C)C)cc2[nH]1	1.56 µg/mL (≈ 4.45 µM)	–
CN(C)c1cc2[nH]c(C3CCCC3)nc2cc1NC(=O)c1ccccc1	1.56 µg/mL (≈ 4.48 µM)	–
CN(C)c1cc2[nH]c(C3CCCC3)nc2cc1NC(=O)c1ccc(C(C)(C)C)cc1	0.78 µg/mL (≈ 1.93 µM)	–
CCCCOC(=O)Nc1cc2nc(SCC3CCCCC3)[nH]c2cc1N(C)C	0.015 µg/mL (≈ 0.0371 µM)	IC50 (WI-38): 20 µM; MIC99 [2]: 0.0039 µg/mL (≈ 0.00964 µM); selectivity ratio [8]: > 100; cytotoxicity at 72 h, 20 µM [3]: 0%; cytotoxicity at 72 h, 20 µM [4]: 52%
CN(C)c1cc2[nH]c(C3CCCC3)nc2cc1NC(=O)c1ccc(F)cc1F	0.625 µg/mL (≈ 1.63 µM)	–
CCC(CC)c1nc2cc(NC(=O)c3ccc(OC(F)(F)F)cc3)c(N(C)C)cc2[nH]1	0.31 µg/mL (≈ 0.714 µM)	–
CCCCOC(=O)Nc1cc2nc(SCC)[nH]c2cc1N(C)C	1.2 µg/mL (≈ 3.57 µM)	MIC99 [2]: 0.16 µg/mL (≈ 0.476 µM)
CC(C)c1nc2cc(NC(=O)c3ccc(C(C)(C)C)cc3)c(N(C)C)cc2[nH]1	0.78 µg/mL (≈ 2.06 µM)	–
CN(C)c1cc2[nH]c(CN(C)c3ccccc3)nc2cc1NC(=O)c1ccc(OC(F)(F)F)cc1F	0.29 µg/mL (≈ 0.578 µM)	MIC99 [2]: 0.19 µg/mL (≈ 0.379 µM); cytotoxicity at 72 h, 20 µM [3]: 30%; cytotoxicity at 72 h, 20 µM [4]: 59%
CCC(CC)c1nc2cc(NC(=O)c3ccccc3OC)c(N(C)C)cc2[nH]1	1.56 µg/mL (≈ 4.1 µM)	–
CCCCOC(=O)Nc1cc2nc(SC(C)C)[nH]c2cc1N(C)C	0.31 µg/mL (≈ 0.884 µM)	–
CCCCOC(=O)Nc1cc2nc(C3CCCC3)[nH]c2cc1N(C)C	0.31 µg/mL (≈ 0.9 µM)	cytotoxicity at 72 h, 20 µM [3]: 42%; cytotoxicity at 72 h, 20 µM [4]: 86%

Compound	MIC99 [1]	further results
CCC(CC)c1nc2cc(NC(=O)c3ccc(C)cc3)c(N(C)C)cc2[nH]1	0.5 µg/mL (≈ 1.37 µM)	–
CCCc1ccc(C(=O)Nc2cc3nc(CN(C)c4ccccc4)[nH]c3cc2N(C)C)cc1	5 µg/mL (≈ 11.3 µM)	–
Cc1ccc(C(=O)Nc2cc3nc(Cc4ccccc4)[nH]c3cc2N(C)C)cc1	1.56 µg/mL (≈ 4.06 µM)	–
CCCCOC(=O)Nc1cc2nc(SC)[nH]c2cc1N(C)C	9.6 µg/mL (≈ 29.8 µM)	MIC99 [2]: 1.28 µg/mL (≈ 3.97 µM)
CCC(CC)c1nc2cc(NC(=O)c3ccc(OC)c(OC)c3)c(N(C)C)cc2[nH]1	12.5 µg/mL (≈ 30.4 µM)	–
CN(C)c1cc2[nH]c(C3CCCC3)nc2cc1NC(=O)c1ccc(OC(F)(F)F)cc1	1.56 µg/mL (≈ 3.61 µM)	–
COc1ccccc1C(=O)Nc1cc2nc(C3CCCC3)[nH]c2cc1N(C)C	12.5 µg/mL (≈ 33 µM)	–
CN(C)c1cc2[nH]c(C3CCCCC3)nc2cc1NC(=O)c1ccc(C(F)(F)F)cc1F	–	Activity [5]: 3.9 log10CFU; Activity [6]: 5.7 log10CFU; MIC [7]: 0.16 µg/mL (≈ 0.357 µM)
CCCCOC(=O)Nc1cc2nc(CN3CCOCC3)[nH]c2cc1N(C)C	2.4 µg/mL (≈ 6.39 µM)	MIC99 [2]: 1.6 µg/mL (≈ 4.26 µM)
COc1ccc(CC(=O)Nc2cc3nc(CN(C)c4ccccc4)[nH]c3cc2N(C)C)cc1	> 10 µg/mL	–
CN(C)c1cc2[nH]c(Cc3ccccc3)nc2cc1NC(=O)c1ccc(F)cc1F	0.63 µg/mL (≈ 1.55 µM)	–
CCCCOC(=O)Nc1cc2nc(SCc3ccccc3)[nH]c2cc1N(C)C	0.31 µg/mL (≈ 0.778 µM)	–
CCC(CC)C(=O)Nc1cc2nc(Cc3ccccc3)[nH]c2cc1N(C)C	> 10 µg/mL	–
CN(C)c1cc2[nH]c(C3CCCC3)nc2cc1NC(=O)c1ccc(F)cc1	0.78 µg/mL (≈ 2.13 µM)	–
CN(C)c1cc2[nH]c(C3CCCC3)nc2cc1NC(=O)C(C)(C)C	50 µg/mL (≈ 152 µM)	–
CCC(CC)c1nc2cc(NC(=O)c3ccc(F)cc3)c(N(C)C)cc2[nH]1	0.78 µg/mL (≈ 2.12 µM)	–
CN(C)c1cc2[nH]c(Cc3ccccc3)nc2cc1NC(=O)c1ccccc1	1.25 µg/mL (≈ 3.37 µM)	–
COc1ccc(C(=O)Nc2cc3nc(C4CCCC4)[nH]c3cc2N(C)C)cc1	1.25 µg/mL (≈ 3.3 µM)	–
CN(C)c1cc2[nH]c(Cc3ccccc3)nc2cc1NC(=O)c1ccc(F)cc1	0.63 µg/mL (≈ 1.62 µM)	–

Compound	MIC99 [1]	further results
CCCCOC(=O)Nc1cc2nc(CN3CCCCC3)[nH]c2cc1N(C)C	0.14 µg/mL (≈ 0.375 µM)	MIC99 [2]: 0.09 µg/mL (≈ 0.241 µM); cytotoxicity at 72 h, 20 µM [3]: 0%; cytotoxicity at 72 h, 20 µM [4]: 60%
CN(C)c1cc2[nH]c(Cc3ccccc3)nc2cc1NC(=O)C(C)(C)C	> 10 µg/mL	–
CCCCOC(=O)Nc1cc2nc(C(C)C)[nH]c2cc1N(C)C	1.25 µg/mL (≈ 3.93 µM)	–
CCC(CC)c1nc2cc(NC(=O)c3ccc(F)cc3F)c(N(C)C)cc2[nH]1	0.71 µg/mL (≈ 1.84 µM)	–
COc1ccc(C(=O)Nc2cc3nc(Cc4ccccc4)[nH]c3cc2N(C)C)cc1	1.25 µg/mL (≈ 3.12 µM)	–
CCCCOC(=O)Nc1cc2nc(CN(C)c3ccccc3)[nH]c2cc1N(C)C	0.16 µg/mL (≈ 0.405 µM)	–
CCCCOC(=O)Nc1cc2nc(Cc3ccccc3)[nH]c2cc1N(C)C	< 0.078 µg/mL	cytotoxicity at 72 h, 20 µM [3]: 80%; cytotoxicity at 72 h, 20 µM [4]: 93%
CN(C)c1cc2[nH]c(Cc3ccccc3)nc2cc1NC(=O)c1ccc(OC(F)(F)F)cc1	1.25 µg/mL (≈ 2.75 µM)	–
CCCCOC(=O)Nc1cc2nc(CN3CCCC3)[nH]c2cc1N(C)C	2.4 µg/mL (≈ 6.68 µM)	MIC99 [2]: 1.6 µg/mL (≈ 4.45 µM)
CN(C)c1cc2[nH]c(Cc3ccccc3)nc2cc1NC(=O)c1ccc(C(C)(C)C)cc1	0.33 µg/mL (≈ 0.774 µM)	–
CCC(CC)C(=O)Nc1cc2nc(C3CCCC3)[nH]c2cc1N(C)C	> 50 µg/mL	–
CCCCOC(=O)Nc1cc2nc(C3CCOCC3)[nH]c2cc1N(C)C	> 2.5 µg/mL	–
CCCCOC(=O)Nc1cc2nc(CN(CCC)CCC)[nH]c2cc1N(C)C	0.16 µg/mL (≈ 0.411 µM)	cytotoxicity at 72 h, 20 µM [3]: 0%; cytotoxicity at 72 h, 20 µM [4]: 4%
CCCCOC(=O)Nc1cc2nc(-c3cccs3)[nH]c2cc1N(C)C	> 10 µg/mL	–
Cc1ccc(C(=O)Nc2cc3nc(CN(C)c4ccccc4)[nH]c3cc2N(C)C)cc1	1.25 µg/mL (≈ 3.02 µM)	–
CCCCOC(=O)Nc1cc2nc(C(CC)CC)[nH]c2cc1N(C)C	0.078 µg/mL (≈ 0.225 µM)	cytotoxicity at 72 h, 20 µM [3]: 32%; cytotoxicity at 72 h, 20 µM [4]: 77%
Cc1ccc(C(=O)Nc2cc3nc(C4CCCC4)[nH]c3cc2N(C)C)cc1	0.625 µg/mL (≈ 1.72 µM)	–
CN(C)c1cc2[nH]c(CN(C)c3ccccc3)nc2cc1NC(=O)c1ccc(C(C)(C)C)cc1	2.5 µg/mL (≈ 5.49 µM)	–
CN(C)c1cc2[nH]c(C3CCOCC3)nc2cc1NC(=O)c1ccc(OC(F)(F)F)cc1	> 10 µg/mL	–
